ATG4B inh – ATG4B protease inhibitors, primary screen, biochemical, fluorescence, uHTS; Cysteine protease ATG4B (Homo sapiens), Q9Y4P1; ATG4B cleavage of LC3-PLA2, NBD-HPC fluorescence, 1 h; inhibition, % at 8.33 µM; 340,000 compounds, 0.51% hits; AID 504462, 2011; in the data active = inhibition above about 40%
ABCB6 inh 2 – ABCB6 transporter inhibitors, primary screen, K562-ABCB6 cells, flow cytometry, MLPCN library; fluorescence ratio to DMSO, % at 10 µM; ATP-binding cassette sub-family B member 6 (Homo sapiens), Q9NP58; 360,000 compounds, 0.19% hits; K562-ABCB6 porphyrin accumulation, 1 h; hits give low values;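 active = fluorescence ratio to DMSO below 75%, the collection mean minus 3 SD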;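 also: signal is porphyrin accumulated inside mitochondria; 100% equals median channel fluorescence of DMSO control wells; lower ratio means ABCB6 inhibition with less porphyrin fluorescence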
Granule exo inh – LAMP-1 surface exposure blockers, TALL-104 cells – cell-based, flow cytometry, MLPCN library, primary screen; 360,000 compounds, 0.66% hits; TALL-104 LAMP-1 surface exposure; cells stimulated with thapsigargin and PMA; inhibition, % at 10 µM;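 active = inhibition above about 55%, limit read from the data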
NRP1-CendR mod – modulators of CendR peptide binding to NRP-1, primary screen, biochemical, fluorescence polarization, uHTS; AID 602438, 2012; Neuropilin-1 (Homo sapiens), O14786; inhibition, % at 25 µM; FAM-RPARPAR peptide binding to NRP-1; 360,000 compounds, 0.85% hits;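 active = inhibition or corrected inhibition above about 18%, plus a signal ratio from 0.5 to 1.5, limit read from the data, passing the limit was not always enough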
Target sequence (O14786 whole entry, looked up): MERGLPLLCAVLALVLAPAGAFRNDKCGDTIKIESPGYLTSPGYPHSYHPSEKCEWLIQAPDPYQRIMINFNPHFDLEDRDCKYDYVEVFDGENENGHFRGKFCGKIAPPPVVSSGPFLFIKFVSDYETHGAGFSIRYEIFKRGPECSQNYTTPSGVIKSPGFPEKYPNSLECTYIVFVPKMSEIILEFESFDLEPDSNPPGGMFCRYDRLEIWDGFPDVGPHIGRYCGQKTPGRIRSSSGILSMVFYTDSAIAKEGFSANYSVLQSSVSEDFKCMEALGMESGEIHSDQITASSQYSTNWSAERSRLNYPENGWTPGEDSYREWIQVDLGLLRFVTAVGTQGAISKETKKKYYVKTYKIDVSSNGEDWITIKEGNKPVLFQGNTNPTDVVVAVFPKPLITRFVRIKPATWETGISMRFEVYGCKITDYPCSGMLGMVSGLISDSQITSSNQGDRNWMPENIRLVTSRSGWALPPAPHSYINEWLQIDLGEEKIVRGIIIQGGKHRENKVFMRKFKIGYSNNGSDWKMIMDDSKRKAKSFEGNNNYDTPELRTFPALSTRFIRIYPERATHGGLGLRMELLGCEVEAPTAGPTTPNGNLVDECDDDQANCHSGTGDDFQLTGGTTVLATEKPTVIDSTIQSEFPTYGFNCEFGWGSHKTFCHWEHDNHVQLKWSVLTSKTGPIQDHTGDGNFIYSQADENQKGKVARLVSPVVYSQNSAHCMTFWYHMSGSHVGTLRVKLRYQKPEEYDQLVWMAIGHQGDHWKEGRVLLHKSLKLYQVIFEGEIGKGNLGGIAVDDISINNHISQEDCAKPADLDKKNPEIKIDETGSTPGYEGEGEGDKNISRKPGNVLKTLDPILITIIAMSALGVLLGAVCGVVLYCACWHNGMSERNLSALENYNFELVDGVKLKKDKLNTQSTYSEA
Myeloid diff MLP – induction of myeloid progenitor differentiation, primary screen, cell-based, flow cytometry, MLPCN library. ER-HoxA9 myeloid progenitors, lysozyme-GFP differentiation. calls only at 10 µM. 360,000 compounds, 1% hits. AID 624256, 2012;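 active = normalized GFP-positive differentiation at or above the plate's own cutoff, the solvent-only control mean plus 3 SD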;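 also: cells exposed to compound for four days before flow analysis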
Arr AP2 block – inhibitors of beta-arrestin/AP2 binding, primary screen, biochemical, GPCR trafficking, flow cytometry. beta-arrestin 1 C-terminal peptide binding to AP2 beta2-adaptin appendage (human). FITC-arrestin peptide / GST-AP2 beads; AP2 beta2 appendage carries R879A mutation. inhibition, % at 10 µM. 340,000 compounds, 0.31% hits;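 active = inhibition above a set limit, near 3 SD of compounds lacking own fluorescence, cut at about 54% in these data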;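 also: plate controls were DMSO wells for no effect and 5 µM unlabelled arrestin peptide for full effect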
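Test system: GST-tagged AP2 beta2-adaptin appendage (R879A) on 4 µm glutathione beads; also added: fluorescein-tagged arrestin peptide at 50 nM final; timing: 12 min plus 1 h, RT; signal: flow cytometry, FL1 (488/535 nm); read-out: percent drop in bead-associated FITC signal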
Granule exo CP1 – inhibitors of lytic granule exocytosis, confirmation, TALL-104 cells, flow cytometry, Cherry Pick01. shares compounds with Granule exo inh. LAMP-1 externalization; stimulated with PMA plus thapsigargin. inhibition, % at 10 µM. 1,500 compounds, 11% hits; in the data active = inhibition above about 60%;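 also: 0% = stimulated vehicle wells and 100% = unstimulated wells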
* = called active by the depositor. Compounds with a hit are over-represented: about 3.3% of the library has one in this group of screens.

What do the screens show for `Oc1ccccc1Nc1nc(NCc2ccco2)c2ccccc2n1`?
ATG4B inh: 11.9; ABCB6 inh 2: 93.0; Granule exo inh: 61.2*; NRP1-CendR mod: -0.1; Myeloid diff MLP: inactive; Arr AP2 block: 2.5; Granule exo CP1: 89.0*

How did CCn1cc(C(=O)NCC(OC)OC)c(=O)c2cc(S(=O)(=O)N3CCCC3)ccc21 do in these assays?
ATG4B inh: -4.7; ABCB6 inh 2: 96.0; Granule exo inh: -0.3; NRP1-CendR mod: 1.6; Myeloid diff MLP: inactive; Arr AP2 block: -6.9

What do the screens show for `COc1cccc(N2CCc3c(C)nc4ccc(Cl)cc4c32)c1`?
ATG4B inh: -2.0; ABCB6 inh 2: 100.0; Granule exo inh: 81.5*; NRP1-CendR mod: 3.5; Myeloid diff MLP: inconclusive; Arr AP2 block: 3.5; Granule exo CP1: -7.3

How did Cc1ccc(-c2nnn(CC(=O)N(Cc3ccco3)C(C(=O)NC3CCCC3)c3cccs3)n2)o1 (centres undefined) do in these assays?
ATG4B inh: -10.2; ABCB6 inh 2: 96.0; Granule exo inh: 65.9*; NRP1-CendR mod: -16.8; Myeloid diff MLP: inactive; Arr AP2 block: 18.8; Granule exo CP1: -4.5

What do the screens show for `O=C(CCN1CCN(c2ccccc2)CC1)c1ccc(Cl)cc1`?
ATG4B inh: 1.5; ABCB6 inh 2: 100.0; Granule exo inh: 79.2*; NRP1-CendR mod: -9.3; Myeloid diff MLP: inactive; Arr AP2 block: -2.2; Granule exo CP1: 50.2

How did CCOC(=O)Cn1c(=N)n(CCOc2ccc(Br)cc2)c2ccccc21 do in these assays?
ATG4B inh: -2.1; ABCB6 inh 2: 98.0; Granule exo inh: 65.7*; NRP1-CendR mod: -17.6; Myeloid diff MLP: inactive; Arr AP2 block: 7.5; Granule exo CP1: 0.8

What do the screens show for `O=C(NCCCN1CCCC1=O)C1CCN(S(=O)(=O)c2cc(C(F)(F)F)ccc2Cl)CC1`?
ATG4B inh: 5.1; ABCB6 inh 2: 87.0; Granule exo inh: 89.8*; NRP1-CendR mod: 7.7; Myeloid diff MLP: inactive; Arr AP2 block: 4.3; Granule exo CP1: -11.3

What do the screens show for `COC(=O)C1N[C@@H]([C@@H](NC(=O)COc2ccccc2)C(=O)Nc2ccc(OC)cc2)SC1(C)C` (some centres undefined)?
ATG4B inh: -8.1; ABCB6 inh 2: 95.0; Granule exo inh: -9.2; NRP1-CendR mod: 17.5; Myeloid diff MLP: inactive; Arr AP2 block: -4.2

What do the screens show for `Clc1cccc(Cc2c(-c3ccco3)nc3c4ccccc4ccn23)c1`?
ABCB6 inh 2: 129.0; Granule exo inh: 96.5*; NRP1-CendR mod: -33.4; Myeloid diff MLP: inactive; Granule exo CP1: -5.8

Results for CCOC(=O)C1(CCOc2ccccc2)CCN(Cc2cc(OC)c(O)c(OC)c2)CC1 ?
ATG4B inh: 3.3; ABCB6 inh 2: 91.0; Granule exo inh: 76.6*; NRP1-CendR mod: 7.6; Myeloid diff MLP: inactive; Arr AP2 block: 0.4; Granule exo CP1: 9.6

Results for C=C(C)Cn1c(SCC#N)nc2ccccc2c1=O ?
ATG4B inh: 4.8; ABCB6 inh 2: 90.0; Granule exo inh: -2.3; NRP1-CendR mod: 1.4; Myeloid diff MLP: inactive; Arr AP2 block: -3.5

How did COc1cccc2c1C(=O)c1ccc3ccccc3c1C2=O do in these assays?
ATG4B inh: 0.1; ABCB6 inh 2: 96.0; Granule exo inh: 61.4*; NRP1-CendR mod: -1.0; Myeloid diff MLP: inactive; Arr AP2 block: 2.4; Granule exo CP1: 78.0*

What do the screens show for `CCOC(=O)/C=C/C(=O)Nc1nccs1`?
ATG4B inh: 3.4; ABCB6 inh 2: 91.0; Granule exo inh: -2.5; NRP1-CendR mod: 3.8; Myeloid diff MLP: inactive; Arr AP2 block: -0.9

Results for CCOc1ccc(NC(=O)C2CCCN2S(=O)(=O)c2ccc(OCC)cc2)cc1 (centres undefined) ?
ATG4B inh: -8.7; ABCB6 inh 2: 95.0; Granule exo inh: 55.7*; NRP1-CendR mod: 2.0; Myeloid diff MLP: inactive; Arr AP2 block: 8.4; Granule exo CP1: -4.6

What do the screens show for `O=C(c1cc(-c2ccc(Cl)cc2)on1)N1CCc2ccccc2C1`?
ATG4B inh: -3.9; ABCB6 inh 2: 86.0; Granule exo inh: 1.1; NRP1-CendR mod: 1.3; Myeloid diff MLP: inactive; Arr AP2 block: 7.4

How did CCCCC[C@@H](C)N1C[C@H](COCc2ccccc2)Oc2cc(N3CC[C@@H](N(C)C)C3)ccc2S1(=O)=O do in these assays?
ABCB6 inh 2: 99.0; Granule exo inh: 74.4*; NRP1-CendR mod: 3.3; Myeloid diff MLP: inactive; Granule exo CP1: 72.0*

How did CCN(C(=O)N1CCOCC1)c1ccccc1C do in these assays?
ATG4B inh: 1.1; ABCB6 inh 2: 99.0; Granule exo inh: -0.4; NRP1-CendR mod: -1.8; Myeloid diff MLP: inactive; Arr AP2 block: -1.2

How did OCC1(CCc2ccccc2)CCN(C/C=C/c2ccccc2)CC1 do in these assays?
ATG4B inh: 14.2; ABCB6 inh 2: 101.0; Granule exo inh: 56.6*; NRP1-CendR mod: -4.7; Myeloid diff MLP: inactive; Arr AP2 block: -11.5; Granule exo CP1: -11.7

Results for Fc1ccc(CNCCC(Cc2ccccc2)c2ccco2)cc1 (centres undefined) ?
ATG4B inh: 1.5; ABCB6 inh 2: 99.0; Granule exo inh: 78.5*; NRP1-CendR mod: -4.5; Myeloid diff MLP: inactive; Arr AP2 block: 15.0; Granule exo CP1: -10.9

How did COC(=O)N1[C@H](C)C=C[C@]1(Cc1ccccc1)C(=O)OC do in these assays?
ATG4B inh: -9.8; ABCB6 inh 2: 99.0; Granule exo inh: 57.2*; NRP1-CendR mod: -3.0; Myeloid diff MLP: inactive; Arr AP2 block: 0.7; Granule exo CP1: -13.2

How did C=CCNc1nc(NCc2ccc(N(C)C)cc2)c2sc(-c3ccccc3)cc2n1 do in these assays?
ABCB6 inh 2: 99.0; Granule exo inh: 74.8*; NRP1-CendR mod: -33.5; Myeloid diff MLP: active; Granule exo CP1: 92.6*

What do the screens show for `CSc1ccc2c(c1)C(N1CCN(C)CC1)Cc1ccc(F)cc1S2` (centres undefined)?
ATG4B inh: -8.7; ABCB6 inh 2: 101.0; Granule exo inh: 69.4*; NRP1-CendR mod: 2.5; Myeloid diff MLP: inactive; Arr AP2 block: 0.7; Granule exo CP1: 39.1

How did O=[N+]([O-])c1ccc2[nH]cc(S(=O)(=O)N3CCN(c4cccc(Cl)c4)CC3)c2c1 do in these assays?
ATG4B inh: -11.9; ABCB6 inh 2: 100.0; Granule exo inh: 21.4; NRP1-CendR mod: 3.4; Myeloid diff MLP: inactive; Arr AP2 block: 16.2

Screening data (PubChem BioAssay)
